Values after ≈ are worked out from the molar mass of the structure shown.
How the values were obtained:
Candida albicans = test: Antifungal activity against Candida albicans ATCC 10231 assessed as growth inhibition after 48 hrs by broth microdilution relative to control; type: functional
Summary of the method: (§1)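 Broth microdilution against yeast; incubation at 35 °C for 48 h. Growth read by visual turbidity versus antifungal-free control wells and by absorbance at 530 nm. MIC₅₀ taken as the lowest level giving a prominent visual decrease in turbidity plus >50% growth reduction versus no-antifungal controls. Values in µg/mL; partial inhibition (e.g. 25%) noted where below threshold.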

Cryptococcus neoformans [1] = test: Antifungal activity against Cryptococcus neoformans ATCC 36556 assessed as growth inhibition after 48 hrs by broth microdilution relative to control; type: functional; summary of the method: as §1
Nakaseomyces glabratus [2] = test: Antifungal activity against Candida glabrata ATCC 48435 assessed as growth inhibition after 48 hrs by broth microdilution relative to control; type: functional; summary of the method: as §1
Cryptococcus neoformans [3] = test: Antifungal activity against Cryptococcus neoformans ATCC 36556 after 48 hrs by broth microdilution technique; type: functional; conditions: ATCC 36556, 48 h; summary of the method: as §1
[4] = Cytotoxicity against Sylvilagus floridanus CCL68 cells after 24 hrs by MTT assay; type: cell-based
Summary of the method: (§2)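 Tetrazolium (MTT-type) proliferation assay on noncancerous Vero and rabbit skin cells. Compounds diluted in media to 200, 100, 50 and 25 µg/ml; 24 h exposure at 37 °C, 5% CO₂. Dye added for 1–4 h, then stop solution 1 h at room temperature; formazan read at 570 nm. Viability given as % of 1% DMSO no-drug wells; saponin as cell-death control; triplicate, mean ± SD.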

Vero = test: Cytotoxicity against african green monkey Vero cells after 24 hrs by MTT assay; type: cell-based; conditions: chlorocebus sabaeus; summary of the method: as §2
Nakaseomyces glabratus [5] = test: Antifungal activity against Candida glabrata ATCC 48435 after 48 hrs by broth microdilution technique; type: functional; conditions: ATCC 48435, 48 h; summary of the method: as §1

Compound	growth inhibition (GI) (Candida albicans) [%]	growth inhibition (GI) (Cryptococcus neoformans [1]) [%]	growth inhibition (GI) (Nakaseomyces glabratus [2]) [%]	MIC50 (Cryptococcus neoformans [3]) [µg/mL]	Activity [4]	Activity (Vero)	MIC50 (Nakaseomyces glabratus [5]) [µg/mL]
CC(C)CCC[C@@H](C)[C@H]1CC[C@H]2[C@@H]3CC[C@H]4C[C@@H](O)CC[C@]4(C)[C@H]3CC[C@]12C	<50	<50	<50	–	–	–	–
CC(C)CCC[C@@H](C)[C@H]1CC[C@H]2[C@@H]3CC[C@H]4C[C@@H](O)[C@H](O)C[C@]4(C)[C@H]3CC[C@]12C	<50	25	<50	32 (≈ 79.1 µM)	–	–	–
CC(C)CCC[C@@H](C)[C@H]1CC[C@H]2[C@@H]3CC[C@H]4C[C@@H](O[C@H]5O[C@H](CO)[C@@H](O)[C@H](O)[C@H]5O)CC[C@]4(C)[C@H]3CC[C@]12C	<50	<50	<50	–	–	–	–
CC(C)CCC[C@@H](C)[C@H]1CC[C@H]2[C@@H]3CC[C@H]4C[C@@H](O[C@@H]5O[C@H](CO)[C@@H](O)[C@H](O)[C@H]5O)CC[C@]4(C)[C@H]3CC[C@]12C	<50	<50	<50	–	–	–	–
CC(C)CCC[C@@H](C)[C@H]1CC[C@H]2[C@@H]3CC[C@H]4C[C@@H](O[C@H]5O[C@H](CO)[C@@H](O[C@H]6O[C@H](CO)[C@@H](O)[C@H](O)[C@H]6O)[C@H](O)[C@H]5O)CC[C@]4(C)[C@H]3CC[C@]12C	<50	<50	<50	–	–	–	–
CC(C)CCC[C@@H](C)[C@H]1CC[C@H]2[C@@H]3CC[C@H]4C[C@@H](O[C@@H]5O[C@H](CO)[C@@H](O[C@H]6O[C@H](CO)[C@@H](O)[C@H](O)[C@H]6O)[C@H](O)[C@H]5O)CC[C@]4(C)[C@H]3CC[C@]12C	<50	–	–	4 (≈ 5.61 µM)	Non-toxic	Non-toxic	4 (≈ 5.61 µM)
CC(C)CCC[C@@H](C)[C@H]1CC[C@H]2[C@@H]3CC[C@H]4C[C@@H](O[C@@H]5O[C@H](CO)[C@@H](O[C@@H]6O[C@H](CO)[C@@H](O)[C@H](O)[C@H]6O)[C@H](O)[C@H]5O)CC[C@]4(C)[C@H]3CC[C@]12C	<50	–	–	> 125	–	–	> 125
CC(C)CCC[C@@H](C)[C@H]1CC[C@H]2[C@@H]3CC[C@H]4C[C@@H](O[C@H]5O[C@H](CO)[C@@H](O)[C@H](O)[C@H]5O)[C@H](O)C[C@]4(C)[C@H]3CC[C@]12C	<50	<50	<50	–	–	–	–
CC(C)CCC[C@@H](C)[C@H]1CC[C@H]2[C@@H]3CC[C@H]4C[C@@H](O[C@@H]5O[C@H](CO)[C@@H](O)[C@H](O)[C@H]5O)[C@H](O)C[C@]4(C)[C@H]3CC[C@]12C	<50	<50	<50	–	–	–	–
CC(C)CCC[C@@H](C)[C@H]1CC[C@H]2[C@@H]3CC[C@H]4C[C@@H](O[C@H]5O[C@H](CO)[C@@H](O[C@H]6O[C@H](CO)[C@@H](O)[C@H](O)[C@H]6O)[C@H](O)[C@H]5O)[C@H](O)C[C@]4(C)[C@H]3CC[C@]12C	<50	<50	<50	–	–	–	–
CC(C)CCC[C@@H](C)[C@H]1CC[C@H]2[C@@H]3CC[C@H]4C[C@@H](O[C@@H]5O[C@H](CO)[C@@H](O[C@H]6O[C@H](CO)[C@@H](O)[C@H](O)[C@H]6O)[C@H](O)[C@H]5O)[C@H](O)C[C@]4(C)[C@H]3CC[C@]12C	<50	–	<50	32 (≈ 43.9 µM)	–	–	–
CC(C)CCC[C@@H](C)[C@H]1CC[C@H]2[C@@H]3CC[C@H]4C[C@@H](O[C@@H]5O[C@H](CO)[C@@H](O[C@@H]6O[C@H](CO)[C@@H](O)[C@H](O)[C@H]6O)[C@H](O)[C@H]5O)[C@H](O)C[C@]4(C)[C@H]3CC[C@]12C	<50	–	–	4 (≈ 5.49 µM)	Toxic	Toxic	8 (≈ 11 µM)
C[C@@H]1CC[C@@]2(OC1)O[C@H]1C[C@H]3[C@@H]4CC[C@H]5C[C@@H](O[C@H]6O[C@H](CO)[C@@H](O)[C@H](O)[C@H]6O)[C@H](O)C[C@]5(C)[C@H]4CC[C@]3(C)[C@H]1[C@@H]2C	<50	<50	<50	–	–	–	–
C[C@@H]1CC[C@]2(C[C@H]3C[C@H]4[C@@H]5CC[C@H]6C[C@@H](O[C@@H]7O[C@H](CO)[C@@H](O)[C@H](O)[C@H]7O)[C@H](O)C[C@]6(C)[C@H]5CC[C@]4(C)[C@H]3[C@@H]2C)OC1	<50	<50	<50	–	–	–	–
C[C@@H]1CC[C@]2(C[C@H]3C[C@H]4[C@@H]5CC[C@H]6C[C@@H](O[C@H]7O[C@H](CO)[C@@H](O[C@H]8O[C@H](CO)[C@@H](O)[C@H](O)[C@H]8O)[C@H](O)[C@H]7O)[C@H](O)C[C@]6(C)[C@H]5CC[C@]4(C)[C@H]3[C@@H]2C)OC1	<50	<50	<50	–	–	–	–
C[C@@H]1CC[C@]2(C[C@H]3C[C@H]4[C@@H]5CC[C@H]6C[C@@H](O[C@@H]7O[C@H](CO)[C@@H](O[C@@H]8O[C@H](CO)[C@@H](O)[C@H](O)[C@H]8O)[C@H](O)[C@H]7O)[C@H](O)C[C@]6(C)[C@H]5CC[C@]4(C)[C@H]3[C@@H]2C)OC1	–	–	–	–	Non-toxic	Non-toxic	–

Reference: ChEMBL document CHEMBL1921697, “Antifungal activity of 2α,3β-functionalized steroids stereoselectively increases with the addition of oligosaccharides” (Bioorg Med Chem Lett, 2011)
